Measurements published in ChEMBL document CHEMBL3785040, “Syntheses and Biological Evaluations of Highly Functionalized Hydroxamate Containing and N-Methylthio Monobactams as Anti-Tuberculosis and β-Lactamase Inhibitory Agents” (Medchemcomm, 2016).
Values after ≈ are worked out from the molar mass of the structure shown. Active and inactive are the calls of the source. The calls are words filed in the database; no cut-off is given here.

Experiments:
[1] = Inhibition of purified beta-lactamase CTX-M-14 (unknown origin) using nitrocefin as substrate preincubated for 10 mins followed by substrate addition
Outline: (§1)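 Test compound was preincubated 10 min with enzyme, then substrate was added and optical density was followed over time to determine Ki (μM). CTX-M-14 (class A), Oxa-48 (class D) and NDM-1 (class B) were purified enzymes; VIM-1 (class B) was a lysate. NDM-1 used imipenem as substrate; the other three used nitrocefin.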

[2] = Inhibition of purified beta-lactamase Oxa-48 (unknown origin) using nitrocefin as substrate preincubated for 10 mins followed by substrate addition; outline: as §1
[3] = Inhibition of purified beta-lactamase NDM-1 (unknown origin) using imipenem as substrate preincubated for 10 mins followed by substrate addition; outline: as §1
[4] = Inhibition of beta-lactamase VIM-1 lysate (unknown origin) using nitrocefin as substrate preincubated for 10 mins followed by substrate addition; outline: as §1
[5] = system: Mycobacterium tuberculosis; assay: Antituberculosis activity against Mycobacterium tuberculosis H37Rv in 7H12 medium incubated for 4 days by Microplate Alamar Blue assay; assay type: functional; settings: 96 h
Outline: (§2)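 MICs in μM were determined against M. tuberculosis H37Rv by Microplate Alamar Blue assay. Line 2 used 7H12 medium, which is 7H9 medium plus casitone, palmitic acid, albumin and catalase.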

[6] = system: Mycobacterium tuberculosis; assay: Antituberculosis activity against Mycobacterium tuberculosis H37Rv in glycerol-alanine salts medium incubated for 4 days by Microplate Alamar Blue assay; assay type: functional; settings: 96 h; outline: as §2
[7] = system: Mycolicibacterium vaccae; assay: Antibacterial activity against Mycobacterium vaccae IMET 10670 incubated for 18 to 24 hrs measured after 24 to 48 hrs by agar diffusion assay; assay type: functional, organism-based
Outline: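 Kirby–Bauer agar diffusion assay; the read-out is the diameter of the inhibition zone in mm.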

| SMILES | Ki [1] [µM] | Ki [2] [µM] | Ki [3] [µM] | Ki [4] [µM] | MIC [5] [µM] | MIC [6] [µM] | Activity [7] |
| --- | --- | --- | --- | --- | --- | --- | --- |
| CC(=O)O[C@@H]1NC(=O)[C@H]1NC(=O)COc1ccccc1 | > 160 | > 160 | 5.87 | > 160 | – | – | – |
| C[C@@H](O[Si](C)(C)C(C)(C)C)[C@H]1C(=O)N[C@@H]1N(OCc1ccccc1)C(=O)c1ccccc1 | 0.25 | > 160 | > 160 | > 160 | > 100 | > 100 | – |
| CSN1C(=O)[C@H]([C@@H](C)O[Si](C)(C)C(C)(C)C)[C@H]1N(OCc1ccccc1)C(=O)c1ccccc1 | 0.4 | > 160 | > 160 | > 160 | 10.3 (≈ 5.14 µg/mL) | 0.753 | inactive |
| C[C@@H](O)[C@H]1C(=O)N[C@@H]1N(OCc1ccccc1)C(=O)c1ccccc1 | > 160 | > 160 | > 160 | > 160 | > 100 | > 100 | – |
| CSN1C(=O)[C@@H](NC(=O)Cc2ccccc2)[C@@H]1OC(C)=O | – | – | – | – | 47.6 (≈ 14.7 µg/mL) | 10.7 | – |
| C[C@@H](O[Si](C)(C)C(C)(C)C)[C@H]1C(=O)N[C@@H]1N(O)C(=O)c1ccccc1 | 0.32 | > 160 | > 160 | > 160 | > 50 | > 50 | – |
| O=C(Cc1ccccc1)N[C@@H]1C(=O)N[C@H]1N(OCc1ccccc1)C(=O)c1ccccc1 | > 160 | > 160 | 5.54 | > 160 | > 100 | 6.05 | – |
| O=C(COc1ccccc1)N[C@@H]1C(=O)N[C@H]1N(OCc1ccccc1)C(=O)c1ccccc1 | 0.05 | > 160 | > 160 | > 160 | 5.93 (≈ 2.64 µg/mL) | < 0.195 | – |
| C=CCON(C(=O)c1ccc([N+](=O)[O-])cc1)C1CC(=O)N1SC (racemic) | 0.64 | > 160 | 0.03 | 22.7 | – | – | – |
| CSN1C(=O)CC1N(OCc1ccccc1)C(=O)c1ccc([N+](=O)[O-])cc1 (racemic) | > 160 | > 160 | 0.97 | > 160 | > 100 | 24.2 | – |
| CCOc1ccc(C(=O)N(OCc2ccccc2)C2CC(=O)N2)cc1 (racemic) | > 160 | > 160 | > 160 | > 160 | > 100 | 49.3 | – |
| CSN1C(=O)[C@@H](NC(=O)Cc2ccccc2)[C@@H]1N(OCc1ccccc1)C(=O)c1ccccc1 (racemic) | > 160 | 1.95 | 0.07 | 2.86 | 47.3 (≈ 22.5 µg/mL) | 11.6 | – |
| CSN1C(=O)CC1N(OCc1ccccc1)C(=O)c1cc([N+](=O)[O-])cc(C(F)(F)F)c1 (racemic) | – | – | – | – | 23.4 (≈ 10.6 µg/mL) | 5.92 | – |
| C=CCON(C(=O)c1ccc([N+](=O)[O-])cc1)C1CC(=O)N1 (racemic) | > 160 | > 160 | > 160 | > 160 | – | – | – |
| CSN1C(=O)[C@@H](NC(=O)COc2ccccc2)[C@@H]1N(OCc1ccccc1)C(=O)c1ccccc1 (racemic) | > 160 | > 160 | 0.06 | > 160 | 6 (≈ 2.95 µg/mL) | > 50 | inactive |
| CSN1C(=O)[C@@H](NC(=O)COc2ccccc2)[C@@H]1N(OCc1ccccc1)C(=O)c1cc([N+](=O)[O-])cc(C(F)(F)F)c1 (racemic) | > 160 | > 160 | 0.15 | > 160 | > 100 | 64.1 | – |
| CC(C)(C)[Si](C)(C)ON(C(=O)c1ccccc1)[C@@H]1NC(=O)[C@H]1NC(=O)COc1ccccc1 (racemic) | > 160 | > 160 | 0.96 | 31.2 | – | – | – |
| CC(C)(C)[Si](C)(C)N1C(=O)CC1N(OCc1ccccc1)C(=O)c1ccccc1 (racemic) | > 160 | 1.72 | > 160 | > 160 | 49.2 (≈ 20.2 µg/mL) | 0.28 | inactive |
| CCOc1ccc(C(=O)N(OCc2ccccc2)C2CC(=O)N2SC)cc1 (racemic) | > 160 | > 160 | 0.07 | > 160 | > 100 | 34.8 | – |
| CSN1C(=O)CC1N(OCc1ccccc1)C(=O)c1ccccc1 (racemic) | – | – | – | – | > 50 | 17.9 | – |
| C=CCON(C(=O)c1cc([N+](=O)[O-])cc(C(F)(F)F)c1)C1CC(=O)N1SC (racemic) | > 160 | > 160 | 0.04 | 59.3 | – | – | – |
| C=CCON(C(=O)c1cc([N+](=O)[O-])cc(C(F)(F)F)c1)C1CC(=O)N1 (racemic) | > 160 | 1.93 | > 160 | > 160 | – | – | – |
| O=C1CC(N(OCc2ccccc2)C(=O)c2cc([N+](=O)[O-])cc(C(F)(F)F)c2)N1 (racemic) | – | – | – | – | 44.7 (≈ 18.3 µg/mL) | 30.3 | – |
| C[C@H]1COC2(CCN(c3nc(=O)c4cc(C(F)(F)F)cc([N+](=O)[O-])c4s3)CC2)O1 [BTZ-043] | – | – | – | – | < 0.004 | < 0.004 | – |
| CO[C@H]1/C=C/O[C@@]2(C)Oc3c(C)c(O)c4c(O)c(c(/C=N/N5CCN(C)CC5)c(O)c4c3C2=O)NC(=O)/C(C)=C\C=C\[C@H](C)[C@H](O)[C@@H](C)[C@@H](O)[C@@H](C)[C@H](OC(C)=O)[C@@H]1C [RIFAMPIN] | – | – | – | – | 0.05 (≈ 0.0411 µg/mL) | 0.04 | – |
